Laboratory results taken from ChEMBL document CHEMBL1158061, “Alkaloids from Gelsemium elegans” (J Nat Prod, 2006).

Tests used:
Format in all cases: functional, cell-based
HL-60 = experiment: Cytotoxicity against human HL-60 cells by MTT method
In short: (§1)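 MTT assay on P388 (murine leukemia) and HL-60 (human leukemia) cells, run by standard protocol with pseudolaric acid B as positive control. Values are reported as IC50 in molar units.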

P388 = experiment: Cytotoxicity against mouse P388 cells by MTT method; in short: as §1
A549 = experiment: Cytotoxicity against human A549 cells by SRB method
In short: (§2)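 SRB assay on A-549 (human lung adenocarcinoma) and BEL-7402 (human hepatocellular carcinoma) cells, run by standard protocol with pseudolaric acid B as positive control. Values are reported as IC50 in molar units.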

Bel-7402 = experiment: Cytotoxicity against human Bel-7402 cells by SRB method; in short: as §2

| SMILES | IC50 (HL-60) | IC50 (P388) | IC50 (A549) | IC50 (Bel-7402) |
| --- | --- | --- | --- | --- |
| CON1C(=O)[C@@]2(C[C@@H]3N=C([C@@H](C)C[C@H]4C(=O)OC[C@H]5[C@@H]4[C@@H](O)C[C@@H]5C)[C@@H]4[C@@H](O)[C@H]2OC[C@@H]43)c2ccccc21 | > 10 µM | > 10 µM | > 10 µM | > 10 µM |
| CON1C(=O)[C@@]2(C[C@@H]3N=C([C@H](C)C[C@@H]4C(=O)O[C@H]5C[C@H](C)[C@@H](CO)[C@H]54)[C@@H]4[C@@H](O)[C@H]2OC[C@@H]43)c2ccccc21 | > 10 µM | > 10 µM | > 10 µM | > 10 µM |
| CCN(CC)C[C@@H]1C(=O)O[C@H]2C[C@H](C)[C@@H](CO)[C@H]21 [GELSEBAMINE] | – | – | 0.634 µM | – |
| C=C[C@@]12CN(C)C3C1[C@@]1(C(=O)N(C[C@@H]4C(=O)O[C@H]5C[C@H](C)[C@@H](CO)[C@H]54)c4ccccc41)[C@H]1C[C@@H]2[C@@H]3CO1 [GELSEBANINE] | > 10 µM | > 10 µM | > 10 µM | > 10 µM |
